# Assay results of several laboratories.
# Protocols differ between the studies behind these lines.
# Target: D(2) dopamine receptor (DRD2, Homo sapiens, UniProt P14416)
# Concentration: 10 µM
Structure (SMILES),read-out,action,technique,inhibition
COc1cccc(OC[C@@H]2CN(CC(=O)N3CCc4ccccc43)CCO2)c1,ligand displacement,,radioligand,9.5%
COc1ccc(S(N)(=O)=O)cc1C(=O)NCCCN1CCN(c2ccccc2C)CC1,enzyme activity,inhibitor,,45.1%
NS(=O)(=O)c1cc(NC(=O)Cc2ccccc2)ccc1Oc1cccc(Cl)c1,ligand displacement,,,-7.81%
O=c1oc2cc(OCC(O)CN3CCN(c4ccc(F)cc4)CC3)ccc2c2c1CCC2 (centres unmarked),enzyme activity,inhibitor,,40.8%
CN(C)C(=O)Cn1cc(-c2nc(C3(c4ccc(-c5cnc(N)nc5)cc4)CC3)no2)cn1,cell-free assay,,,16.1%
CCCNc1nc2ccccc2n1Cc1ccc(Cl)cc1,ligand displacement,,,1.09%
O=C1c2ccccc2CCCN1CCCCN1CCN(c2ccccn2)CC1,ligand displacement,,radioligand,93%
Cc1ccccc1N1CCN(CCCCN2C(=O)C3CCCN3C2=O)CC1 (centres unmarked),enzyme activity,inhibitor,,42.3%
COc1ccc2c(c1)C(=O)N(CCN1CCN(c3ccccc3OC)CC1)C2,ligand displacement,,radioligand,66.6%
CN(C)CC#Cc1ccc(OCCCc2sc(N3CCc4cccc(C(=O)Nc5nc6ccccc6s5)c4C3)nc2C(=O)O)c(F)c1,ligand displacement,,,31.5%
O=C1N=C(N2CCCCN2)S/C1=C\c1ccc(F)cc1O,ligand displacement,,radioligand,< 10%
Cc1ncccc1OC[C@H]1CN(CCN2CCc3ccccc32)CCO1,ligand displacement,,radioligand,26.5%
Cc1ccccc1OCC(O)CN1CCN(CC(O)COc2ccccc2C)CC1 (centres unmarked),enzyme activity,inhibitor,,19.5%
Clc1cccc(OC[C@H]2CN(CCN3CCc4ccccc43)CCO2)c1,ligand displacement,,radioligand,63.1%
Cc1c(C(=O)O)cc(-c2ccc(C3CCNCC3)cc2)c2ccc(-c3ccc(C(F)(F)F)cc3)cc12,cell-free assay,,,-14.4%
c1ccc(OC[C@@H]2CN(CCN3CCc4ccccc43)CCO2)cc1,ligand displacement,,radioligand,92.8%
COc1ccc(CCN2C(=O)CC(N3CCN(c4ccc(Cl)cc4)CC3)C2=O)cc1OC (centres unmarked),enzyme activity,inhibitor,,11.9%
Cc1noc([C@H]2C[C@@H](c3ccc(C(F)(F)F)cc3)CN(C(=O)N3CCS(=O)(=O)C3)C2)n1,ligand displacement,,,-0.15%
Cc1ccccc1N1CCN(CC(O)COc2ccc(C(=O)c3ccccc3)cc2)CC1 (centres unmarked),enzyme activity,inhibitor,,49.2%
CCC(F)(F)c1cc(N2CCC(S(C)(=O)=O)CC2)nc2sc(C(N)=O)c(N)c12,ligand displacement,,,69.8%
